In brackets after ≈: the same amount, converted by molar mass. Some results are limits rather than exact numbers.

Zone of inhibition, Activity and MIC data for 20 compounds are collected here from ChEMBL document CHEMBL1142888, “Synthesis, antimicrobial, and anti-inflammatory activities of novel 2-(1-adamantyl)-5-substituted-1,3,4-oxadiazoles and 2-(1-adamantylamino)-5-substituted-1,3,4-thiadiazoles” (2007).

What all share (format): functional
The subject of one assay is Escherichia coli. Put plainly: Antimicrobial activity against Escherichia coli IFO 3301 at 200 ug/disc after 24 hrs. Particulars: IFO 3301, 24 h, read-out: IZ.
In assay [1] the test system is Staphylococcus aureus. Nature of the assay: Antimicrobial activity against Staphylococcus aureus IFO 3060 at 200 ug/disc after 24 hrs. Particulars: IFO 3060, 24 h, read-out: IZ.
In assay [2] the test system is Bacillus subtilis. Put plainly: Antimicrobial activity against Bacillus subtilis IFO 3007 at 200 ug/disc after 24 hrs. The conditions noted are these: IFO 3007, 24 h, read-out: IZ.
For another assay, the system named is Pseudomonas aeruginosa. Put plainly: Antimicrobial activity against Pseudomonas aeruginosa IFO 3448 at 200 ug/disc. The conditions noted are these: read-out: IZ.
Assay [3] relates to Rattus norvegicus. Put plainly: Antiinflammatory effect on carrageenan-induced paw oedema Sprague-Dawley rat assessed as reduction of paw oedema at 20 mg/kg, ip. Further details: scale not given: the % may be the effect or the level left. The conditions noted are these: route intraperitoneal. The procedure, abridged: (§1)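 Rats in groups of five, acclimatised two days, given compound (20, 40, 60 mg/kg) or indomethacin (10 mg/kg) i.p. as suspension in 1 ml 0.5% aqueous carboxymethyl cellulose 1 h before 0.1 ml 1% carrageenin in saline into right hind plantar tissue; left paw got saline. Paw volume by water plethysmometer at 4 h; % protection vs vehicle control; mean ± S.E.M., Student's t test.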

The test system of assay [4] is Rattus norvegicus. Nature of the assay: Antiinflammatory effect on carrageenan-induced paw oedema Sprague-Dawley rat assessed as reduction of paw oedema at 60 mg/kg, ip. The arrangement: scale not given: the % may be the effect or the level left. Particulars: route intraperitoneal. A digest of the protocol: as §1
(In general: In the carrageenan paw model, swelling and tenderness develop within hours.)

The test system of assay [5] is Rattus norvegicus. Put plainly: Antiinflammatory effect on carrageenan-induced paw oedema Sprague-Dawley rat assessed as reduction of paw oedema at 40 mg/kg, ip. Further details: scale not given: the % may be the effect or the level left. Particulars: route intraperitoneal. A digest of the protocol:
as §1

Assay [6] concerns Candida albicans. Put plainly: Antimicrobial activity against Candida albicans IFO 0583 at 200 ug/disc after 48 hrs. Particulars: IFO 0583, 48 h, read-out: IZ.
Assay [7] deals with Staphylococcus aureus. Nature of the assay: Antimicrobial activity against Staphylococcus aureus IFO 3060 after 24 hrs. The conditions noted are these: IFO 3060, 24 h.
Assay [8] relates to Candida albicans. Put plainly: Antimicrobial activity against Candida albicans IFO 0583 after 48 hrs. The conditions noted are these: IFO 0583, 48 h.
For assay [9], the system named is Bacillus subtilis. Nature of the assay: Antimicrobial activity against Bacillus subtilis IFO 3007 after 24 hrs. Particulars: IFO 3007, 24 h.

On to `O=[N+]([O-])c1cc(-c2nnc(C34CC5CC(CC(C5)C3)C4)o2)cc([N+](=O)[O-])c1`, for which the zone of inhibition at 200 µg/disc with Escherichia coli, with Staphylococcus aureus [1], in the assay on Bacillus subtilis [2], with Pseudomonas aeruginosa and in the assay with Candida albicans [6] was below 10 mm in each case. In addition, the Activity is on record as 4.16% in the assay with Rattus norvegicus [3], 3.66% in the assay on Rattus norvegicus [4] and 5.22% with Rattus norvegicus [5].

For the compound `O=[N+]([O-])c1ccc(-c2nnc(C34CC5CC(CC(C5)C3)C4)o2)c(Cl)c1`, the zone of inhibition at 200 µg/disc in the assay with Escherichia coli is 10 mm; in the assay on Staphylococcus aureus [1] it was below 10 mm; in the assay on Bacillus subtilis [2], 14 mm; with Pseudomonas aeruginosa it was 10 mm; in the assay with Candida albicans [6] it was below 10 mm. Moreover, the figures for the Activity in the assay with Rattus norvegicus [3], in the assay on Rattus norvegicus [4] and with Rattus norvegicus [5] were 19.69%, 19.34% and 21.65%, respectively.

For `c1ccc(-c2nnc(NC34CC5CC(CC(C5)C3)C4)s2)cc1`, the zone of inhibition at 200 µg/disc is 12 mm with Escherichia coli; below 10 mm in the assay with Staphylococcus aureus [1]; below 10 mm with Bacillus subtilis [2]; below 10 mm in the assay with Pseudomonas aeruginosa; below 10 mm in the assay with Candida albicans [6]. The figures for the Activity in the assay on Rattus norvegicus [3], in the assay on Rattus norvegicus [4] and with Rattus norvegicus [5] were 19.69%, 33.53% and 34.05%, respectively.

For `Clc1ccc(-c2nnc(NC34CC5CC(CC(C5)C3)C4)s2)cc1`, the zone of inhibition at 200 µg/disc with Escherichia coli was 12 mm; in the assay with Staphylococcus aureus [1], 18 mm; in the assay with Bacillus subtilis [2], 16 mm; in the assay on Pseudomonas aeruginosa, below 10 mm; in the assay with Candida albicans [6] it was below 10 mm. This compound also yielded an MIC against Staphylococcus aureus [7] of 2 µg/mL (≈ 5.78 µM). In addition, the figures for the Activity in the assay with Rattus norvegicus [3], in the assay with Rattus norvegicus [4] and in the assay with Rattus norvegicus [5] were 21.63%, 37.11% and 37.02%, respectively.

Regarding `Brc1ccc(-c2nnc(NC34CC5CC(CC(C5)C3)C4)s2)cc1`, the zone of inhibition at 200 µg/disc with Escherichia coli, in the assay with Staphylococcus aureus [1], in the assay with Bacillus subtilis [2], with Pseudomonas aeruginosa and in the assay with Candida albicans [6] was below 10 mm each time. For the same compound, the Activity with Rattus norvegicus [3] is recorded as 12.51%; with Rattus norvegicus [4], 14.16%; in the assay with Rattus norvegicus [5] it was 13.38%.

Regarding `c1csc(-c2nnc(NC34CC5CC(CC(C5)C3)C4)s2)c1`, the zone of inhibition at 200 µg/disc in the assay on Escherichia coli is below 10 mm; in the assay with Staphylococcus aureus [1], below 10 mm; in the assay on Bacillus subtilis [2] it was 10 mm; with Pseudomonas aeruginosa it was below 10 mm; in the assay with Candida albicans [6], below 10 mm. Further, the values for the Activity in the assay on Rattus norvegicus [3], with Rattus norvegicus [4] and with Rattus norvegicus [5] were 15.43%, 37.52% and 28.62%, respectively.

For the compound `Fc1ccc(-c2nnc(C34CC5CC(CC(C5)C3)C4)o2)cc1`, the zone of inhibition at 200 µg/disc was below 10 mm in the assay with Escherichia coli; below 10 mm in the assay with Staphylococcus aureus [1]; 12 mm in the assay on Bacillus subtilis [2]; below 10 mm with Pseudomonas aeruginosa; below 10 mm in the assay with Candida albicans [6]. Also, the Activity in the assay with Rattus norvegicus [3] is on record as 11.72%; with Rattus norvegicus [4] it was 38.62%; in the assay on Rattus norvegicus [5] it was 29.15%.

Take `Clc1ccc(-c2nnc(C34CC5CC(CC(C5)C3)C4)o2)cc1`: the zone of inhibition at 200 µg/disc was 10 mm in the assay on Escherichia coli; below 10 mm in the assay with Staphylococcus aureus [1]; 13 mm in the assay on Bacillus subtilis [2]; below 10 mm in the assay with Pseudomonas aeruginosa; below 10 mm in the assay on Candida albicans [6]. The Activity was determined as 34.5% with Rattus norvegicus [3], 50.71% with Rattus norvegicus [4] and 44.66% with Rattus norvegicus [5].

For `O=C(NNC(=S)NC12CC3CC(CC(C3)C1)C2)c1ccc(F)cc1`, the zone of inhibition at 200 µg/disc in the assay on Escherichia coli was below 10 mm; in the assay with Staphylococcus aureus [1], below 10 mm; with Bacillus subtilis [2] it was 13 mm; with Pseudomonas aeruginosa, below 10 mm; with Candida albicans [6] it was below 10 mm.

For `O=C(NNC(=S)NC12CC3CC(CC(C3)C1)C2)c1ccc(Cl)cc1`, the zone of inhibition at 200 µg/disc is below 10 mm in the assay on Escherichia coli; below 10 mm with Staphylococcus aureus [1]; 13 mm in the assay with Bacillus subtilis [2]; below 10 mm in the assay on Pseudomonas aeruginosa; below 10 mm in the assay on Candida albicans [6]. Further, the Activity in the assay on Rattus norvegicus [3] came to 9.11%.

`O=C(NNC(=S)NC12CC3CC(CC(C3)C1)C2)C12CC3CC(CC(C3)C1)C2`: the zone of inhibition at 200 µg/disc was below 10 mm in the assay with Escherichia coli; below 10 mm with Staphylococcus aureus [1]; below 10 mm in the assay on Bacillus subtilis [2]; below 10 mm in the assay with Pseudomonas aeruginosa; 16 mm in the assay with Candida albicans [6]. Moreover, the Activity stood at 11.34% in the assay on Rattus norvegicus [3], 10.12% in the assay on Rattus norvegicus [4] and 13.08% with Rattus norvegicus [5]. This compound had an MIC in the assay on Candida albicans [8] of 4 µg/mL (≈ 10.3 µM).

On to `O=C(NNC(=S)NC12CC3CC(CC(C3)C1)C2)c1ccc(Br)cc1`, for which the zone of inhibition at 200 µg/disc with Escherichia coli was below 10 mm; with Staphylococcus aureus [1], below 10 mm; in the assay on Bacillus subtilis [2], 10 mm; in the assay on Pseudomonas aeruginosa it was below 10 mm; in the assay on Candida albicans [6] it was below 10 mm. In addition, the Activity with Rattus norvegicus [5] is on record as 2.34%.

`O=C(NNC(=S)NC12CC3CC(CC(C3)C1)C2)c1cccs1` displayed an MIC against Bacillus subtilis [9] of 4 µg/mL (≈ 11.9 µM). The zone of inhibition at 200 µg/disc with Escherichia coli was 10 mm; in the assay on Staphylococcus aureus [1], below 10 mm; with Bacillus subtilis [2], 18 mm; with Pseudomonas aeruginosa, below 10 mm; with Candida albicans [6] it was below 10 mm. Also, the figures for the Activity in the assay on Rattus norvegicus [3] and with Rattus norvegicus [5] were 0.96% and 2.16%, respectively.

On to `Fc1ccc(-c2nnc(NC34CC5CC(CC(C5)C3)C4)s2)cc1`, for which the zone of inhibition at 200 µg/disc in the assay on Escherichia coli is 10 mm; with Staphylococcus aureus [1] it was 14 mm; in the assay with Bacillus subtilis [2], 10 mm; in the assay with Pseudomonas aeruginosa, below 10 mm; in the assay with Candida albicans [6], below 10 mm. For the same compound, the figures for the Activity with Rattus norvegicus [3], in the assay with Rattus norvegicus [4] and in the assay with Rattus norvegicus [5] were 18.02%, 39.35% and 35.55%, respectively.

For the compound `C1C2CC3CC1CC(Nc1nnc(C45CC6CC(CC(C6)C4)C5)s1)(C2)C3`, the zone of inhibition at 200 µg/disc is below 10 mm with Escherichia coli, below 10 mm in the assay on Staphylococcus aureus [1], below 10 mm in the assay on Bacillus subtilis [2] and 18 mm in the assay with Candida albicans [6]. Also, the Activity is listed as 31.6% in the assay on Rattus norvegicus [3], 44.14% with Rattus norvegicus [4] and 39.65% in the assay with Rattus norvegicus [5]. The same compound displayed an MIC against Candida albicans [8] of 2 µg/mL (≈ 5.41 µM).

For the compound `c1ccc(-c2nnc(C34CC5CC(CC(C5)C3)C4)o2)cc1`, the zone of inhibition at 200 µg/disc in the assay on Escherichia coli, with Staphylococcus aureus [1], with Bacillus subtilis [2], in the assay on Pseudomonas aeruginosa and with Candida albicans [6] was below 10 mm in each case. For the same compound, the Activity with Rattus norvegicus [3] is 23.16%; with Rattus norvegicus [4], 34.5%; with Rattus norvegicus [5], 31.28%.

In the case of `Brc1ccc(-c2nnc(C34CC5CC(CC(C5)C3)C4)o2)cc1`, the zone of inhibition at 200 µg/disc was below 10 mm in the assay on Escherichia coli; below 10 mm in the assay with Staphylococcus aureus [1]; 14 mm in the assay on Bacillus subtilis [2]; below 10 mm in the assay with Pseudomonas aeruginosa; below 10 mm in the assay with Candida albicans [6]. Also, the Activity is recorded as 11.6% in the assay on Rattus norvegicus [3], 13.01% in the assay on Rattus norvegicus [4] and 13.15% with Rattus norvegicus [5].

As to `O=[N+]([O-])c1ccc(-c2nnc(C34CC5CC(CC(C5)C3)C4)o2)cc1`, the zone of inhibition at 200 µg/disc in the assay with Escherichia coli, in the assay with Staphylococcus aureus [1], in the assay on Bacillus subtilis [2], in the assay with Pseudomonas aeruginosa and with Candida albicans [6] was below 10 mm in each case. Besides, the values for the Activity with Rattus norvegicus [3], in the assay on Rattus norvegicus [4] and in the assay with Rattus norvegicus [5] were 9.92%, 12.08% and 13.56%, respectively.

With `C1C2CC3CC1CC(c1nnc(C45CC6CC(CC(C6)C4)C5)o1)(C2)C3`, the zone of inhibition at 200 µg/disc with Escherichia coli is below 10 mm; in the assay with Staphylococcus aureus [1], below 10 mm; in the assay on Bacillus subtilis [2], below 10 mm; in the assay with Pseudomonas aeruginosa it was below 10 mm; in the assay with Candida albicans [6] it was 10 mm. Besides, the figures for the Activity with Rattus norvegicus [3], in the assay on Rattus norvegicus [4] and in the assay with Rattus norvegicus [5] were 44.27%, 71.52% and 68.97%, respectively.

On to `COc1ccc(-c2nnc(C34CC5CC(CC(C5)C3)C4)o2)cc1OC`, for which the MIC was 0.5 µg/mL (≈ 1.47 µM) with Bacillus subtilis [9] and 2 µg/mL (≈ 5.88 µM) against Staphylococcus aureus [7]. Moreover, the zone of inhibition at 200 µg/disc is 12 mm with Escherichia coli; 18 mm in the assay on Staphylococcus aureus [1]; 24 mm in the assay on Bacillus subtilis [2]; below 10 mm with Pseudomonas aeruginosa; below 10 mm with Candida albicans [6]. Moreover, the results for the Activity with Rattus norvegicus [3], in the assay with Rattus norvegicus [4] and in the assay with Rattus norvegicus [5] were 36.73%, 70.2% and 53.61%, respectively.

As usually defined, the MIC is the least concentration at which growth counts as inhibited.
